Values after ≈ are worked out from the molar mass of the structure shown.
How the values were obtained:
[1] = system: MT-2 cells (Homo sapiens); test: In vitro for the cytotoxicity in MT-2 cells.
[2] = Inhibitory activity against NC-1 binding to N-36/C-34 peptide complex; type: functional
Procedure, shortened: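 Sandwich ELISA: N-36 (2 μM) preincubated with graded compound 30 min at 37 °C, then C-34 (2 μM) added for 30 min at 37 °C. Mixture captured on wells coated with rabbit anti-N36(L6)C34 IgG (10 μg/mL), detected with mAb NC-1, biotin anti-mouse IgG, streptavidin-HRP and TMB; A450 read; IC50 via Calcusyn.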

[3] = Inhibitory activity against HIV-I mediated cytopathic effect in MT-2 cells; type: functional, cell-based; details: Human immunodeficiency virus 1, MT2
Procedure, shortened: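 1×10^4 MT-2 cells infected with diluted HIV-1 IIIB in RPMI 1640 with 10% FBS, graded compound concentrations; medium changed during culture. On day 6 post-infection, XTT (1 mg/mL) added, formazan read at 450 nm after 4 h; percent CPE inhibition and IC50 calculated.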

[4] = system: Human immunodeficiency virus 1; test: Selectivity index was determined by CC50/IC50 for Cytopathic effect.; type: functional
Procedure, shortened: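 Ratio of CC50 (XTT viability in uninfected MT-2 cells) to IC50 from HIV-1 IIIB CPE protection in MT-2 cells (XTT read-out, day 6).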

[5] = Inhibitory activity against HIV-I mediated H9 cells fusion.; type: functional, cell-based, Human immunodeficiency virus 1
Procedure, shortened: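 Dye transfer fusion assay: BCECF-AM-labeled H9/HIV-1 IIIB cells co-cultured with MT-2 cells (1:10) for 2 h at 37 °C with or without compound. Fused and unfused labeled cells counted by fluorescence microscopy; percent inhibition and IC50 derived.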

SMILES: CC(c1nc2ccc(Cl)cc2c(=O)n1Cc1ccccc1)N(C(=O)c1ccc([N+](=O)[O-])cc1)c1ccc(F)cc1 (stereo not given)
- CC50 [1]: 30.2 µg/mL (≈ 54.2 µM)
- IC50 [2]: > 100 µg/mL
- IC50 [3]: > 100 µg/mL
- Selectivity index [4]: < 1
- IC50 [5]: > 100 µg/mL

SMILES: CC[C@H]1CN2CC[C@H]1C[C@@H]2[C@@H](OC(=O)c1ccccc1Cl)c1ccnc2ccc(OC)cc12
- CC50 [1]: 41.3 µg/mL (≈ 88.9 µM)
- IC50 [2]: > 100 µg/mL
- IC50 [3]: > 100 µg/mL
- Selectivity index [4]: < 1
- IC50 [5]: 59.78 µg/mL (≈ 129 µM)

SMILES: Cc1ccc(N(C(=O)Nc2ccccc2)C(C)c2nc(O)c3ccccc3n2)c(C)c1 (stereo not given)
- CC50 [1]: 40.8 µg/mL (≈ 98.8 µM)
- IC50 [2]: > 100 µg/mL
- IC50 [3]: > 100 µg/mL
- Selectivity index [4]: < 1
- IC50 [5]: > 100 µg/mL

SMILES: O=P(CCP(c1ccccc1)c1ccccc1)(c1ccccc1)c1ccccc1
- CC50 [1]: 28.9 µg/mL (≈ 69.7 µM)
- IC50 [2]: > 100 µg/mL
- IC50 [3]: > 100 µg/mL
- Selectivity index [4]: < 1
- IC50 [5]: 52.27 µg/mL (≈ 126 µM)

SMILES: Cc1ccc(N(C(=O)Nc2cccc(Cl)c2)C(C)c2nc(O)c3ccccc3n2)c(C)c1 (stereo not given)
- CC50 [1]: 54 µg/mL (≈ 121 µM)
- IC50 [2]: > 100 µg/mL
- IC50 [3]: > 100 µg/mL
- Selectivity index [4]: < 1
- IC50 [5]: > 100 µg/mL

SMILES: Cc1ccc(C(=O)Nc2cccc(C(=O)N/N=C/c3ccc(Br)cc3)c2)cc1
- CC50 [1]: 24.9 µg/mL (≈ 57.1 µM)
- IC50 [2]: > 100 µg/mL
- IC50 [3]: > 100 µg/mL
- Selectivity index [4]: < 1
- IC50 [5]: > 100 µg/mL

SMILES: CC(Nc1ccccc1Cl)c1nc2ccccc2c(=O)n1Cc1ccccc1 (stereo not given)
- CC50 [1]: 86.8 µg/mL (≈ 223 µM)
- IC50 [2]: > 100 µg/mL
- IC50 [3]: > 100 µg/mL
- Selectivity index [4]: < 1
- IC50 [5]: > 100 µg/mL

SMILES: Cc1ccc(N(C(=O)Nc2ccc(Cl)c(Cl)c2)C(C)c2nc(O)c3ccccc3n2)c(C)c1 (stereo not given)
- CC50 [1]: 39.2 µg/mL (≈ 81.5 µM)
- IC50 [2]: > 100 µg/mL
- IC50 [3]: > 100 µg/mL
- Selectivity index [4]: < 1
- IC50 [5]: > 100 µg/mL

SMILES: O=C(Nc1ccc(Cl)c(Cl)c1)O/N=C(/c1ccccc1)c1ccc(-c2ccccc2)cc1
- CC50 [1]: 74.7 µg/mL (≈ 162 µM)
- IC50 [2]: > 100 µg/mL
- IC50 [3]: > 100 µg/mL
- Selectivity index [4]: < 1
- IC50 [5]: > 100 µg/mL

SMILES: COc1ccc(S(=O)(=O)O)cc1/N=N/c1c(S(=O)(=O)O)cc2cc(Nc3nc(Nc4ccccc4)nc(Nc4cc(C)c(/N=N/c5cc(S(=O)(=O)O)cc6cc(S(=O)(=O)O)cc(O)c56)cc4OC)n3)ccc2c1O
- CC50 [1]: 292 µg/mL (≈ 268 µM)
- IC50 [2]: 0.73 µg/mL (≈ 0.67 µM)
- IC50 [3]: 8.29 µg/mL (≈ 7.61 µM)
- Selectivity index [4]: 35.2
- IC50 [5]: 4.95 µg/mL (≈ 4.55 µM)

SMILES: O=C(Nc1cc([N+](=O)[O-])ccc1-c1ccc([N+](=O)[O-])cc1)c1ccc([N+](=O)[O-])cc1Cl
- CC50 [1]: 47.2 µg/mL (≈ 107 µM)
- IC50 [2]: > 100 µg/mL
- IC50 [3]: > 100 µg/mL
- Selectivity index [4]: < 1
- IC50 [5]: > 100 µg/mL

SMILES: C=C[C@H]1CN2CC[C@H]1C[C@@H]2[C@@H](OC(=O)c1ccc(OC)cc1)c1ccnc2ccccc12
- CC50 [1]: 74.1 µg/mL (≈ 173 µM)
- IC50 [2]: > 100 µg/mL
- IC50 [3]: > 100 µg/mL
- Selectivity index [4]: < 1
- IC50 [5]: > 100 µg/mL

SMILES: COC(=O)c1cc(C(=O)OC)cc(N(C(=O)Nc2ccc(Cl)c(Cl)c2)C(C)c2nc3ccccc3c(=O)n2Cc2ccccc2)c1 (stereo not given)
- CC50 [1]: 20.9 µg/mL (≈ 31.8 µM)
- IC50 [2]: > 100 µg/mL
- IC50 [3]: > 100 µg/mL
- Selectivity index [4]: < 1
- IC50 [5]: > 100 µg/mL

SMILES: COc1ccc2c(c1)CCCC2=NOC(=O)Nc1ccccc1-c1ccccc1
- CC50 [1]: 46.8 µg/mL (≈ 121 µM)
- IC50 [2]: > 100 µg/mL
- IC50 [3]: > 100 µg/mL
- Selectivity index [4]: < 1
- IC50 [5]: > 100 µg/mL

SMILES: C/C(=N/OC(=O)NS(=O)(=O)c1ccc(C)cc1)c1cc2ccccc2oc1=O
- CC50 [1]: 286 µg/mL (≈ 714 µM)
- IC50 [2]: > 100 µg/mL
- IC50 [3]: > 100 µg/mL
- Selectivity index [4]: < 1
- IC50 [5]: > 100 µg/mL

SMILES: Cc1ccc(/N=N/c2c(S(=O)(=O)O)cc3cc(S(=O)(=O)O)cc(Nc4nc(Cl)nc(N(C)c5ccccc5)n4)c3c2O)c(S(=O)(=O)O)c1
- CC50 [1]: 290 µg/mL (≈ 394 µM)
- IC50 [2]: 3.18 µg/mL (≈ 4.32 µM)
- IC50 [3]: 30.8 µg/mL (≈ 41.8 µM)
- Selectivity index [4]: 9.43
- IC50 [5]: 21.85 µg/mL (≈ 29.7 µM)
